Calls of active or inactive are those of the source. The calls are words filed in the database; no cut-off is given here.
Key:
[1] = test system: Chlamydia trachomatis; assay: Antichlamydial activity against Chlamydia trachomatis L2 serovar VR-902B infected in human HeLa cells assessed as growth inhibition at 50 uM after 24 to 48 hrs by microscopic analysis in presence of iron sulfate; format: functional, organism-based
[2] = test system: Chlamydia pneumoniae; assay: Antichlamydial activity against Chlamydia pneumoniae T45 infected in human HeLa cells assessed as growth inhibition at 50 uM after 24 to 48 hrs by microscopic analysis; format: functional
[3] = Cytotoxicity against human HeLa cells assessed as cell viability at 50 uM after 48 hrs by resazurin based fluorescence assay; details: read-out: Activity
[4] = test system: Yersinia pseudotuberculosis; assay: Inhibition of type 3 secretion system in Yersinia pseudotuberculosis by yopE luciferase reporter gene assay
How it was run: (§1)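 T3S inhibition in bacterial cultures measured with a yopE luciferase reporter gene. Compound used in two-fold dilutions from 100 to 12,5 at 1% final DMSO. Result given as percent inhibition relative to 1% DMSO-treated controls.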

[5] = test system: Chlamydia trachomatis; assay: Antichlamydial activity against Chlamydia trachomatis L2 serovar VR-902B infected in human HeLa cells assessed as growth inhibition at 50 uM after 24 to 48 hrs by microscopic analysis; format: functional
[6] = test system: Yersinia pseudotuberculosis; assay: Antimicrobial activity against Yersinia pseudotuberculosis after 20 hrs; format: functional
How it was run: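 Overnight culture diluted into Mueller Hinton broth containing compound at 100, 50, 25 or 12, incubated 37 °C for 20 h; bacterial growth scored by visual inspection to give minimum inhibitory concentration.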

[7] = test system: Yersinia pseudotuberculosis; assay: Inhibition of type 3 secretion system in Yersinia pseudotuberculosis at 100 uM by yopE luciferase reporter gene assay; how it was run: as §1
[8] = Aqueous solubility of the compound; format: physicochemical; details: buffer
[9] = test system: Yersinia pseudotuberculosis; assay: Inhibition of phosphatase activity of secreted YopH in Yersinia pseudotuberculosis at 12 to 100 uM by orthogonal assay
How it was run: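 Orthogonal test of T3S inhibition in bacterial cultures that reads the phosphatase activity of secreted YopH effector protein. Compound used in two-fold dilutions from 100 to 12,5 at 1% final DMSO. Result given as percent inhibition relative to 1% DMSO-treated controls.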

Compound: Cc1cc(NS(=O)(=O)c2ccc(C(=O)N/N=C/c3cc(Br)cc(Br)c3O)cc2)no1
- growth inhibition (GI) [1]: inactive
- inhibition at 50 µM [2]: 99.4%
- viability at 48 h, 50 µM [3]: > 70%
- inhibition [4]: Dose-dependent effect
- inhibition at 50 µM [5]: 65.2%
- MIC [6]: > 100 µM
- inhibition [7]: Active

Compound: Cc1cc(NS(=O)(=O)c2ccc(NC(=O)/C=C/c3ccc(C(=O)N/N=C/c4cccc(F)c4O)cc3)cc2)no1
- inhibition [2]: inactive
- viability at 48 h, 50 µM [3]: > 70%
- inhibition [4]: Dose-dependent effect
- inhibition at 50 µM [5]: 33.4%
- MIC [6]: > 100 µM

Compound: Cc1cc(NS(=O)(=O)c2ccc(NC(=O)NCc3ccccc3O)cc2)no1
- inhibition [2]: inactive
- viability at 48 h, 50 µM [3]: > 70%
- inhibition [5]: inactive
- MIC [6]: > 100 µM

Compound: CCN(CC)c1ccc(/C=N/NC(=O)c2ccc(S(=O)(=O)Nc3cc(C)on3)cc2)c(O)c1
- growth inhibition (GI) [1]: inactive
- inhibition at 50 µM [2]: 100%
- viability at 48 h, 50 µM [3]: > 70%
- inhibition [4]: Dose-dependent effect
- inhibition at 50 µM [5]: 83%
- MIC [6]: > 100 µM

Compound: Cc1cc(NS(=O)(=O)c2ccc(NC(=O)/C=C/c3ccc(C(=O)N/N=C/c4cc(Cl)cc(Cl)c4O)cc3)cc2)no1
- inhibition [2]: inactive
- viability at 48 h, 50 µM [3]: > 70%
- inhibition [4]: Dose-dependent effect
- inhibition at 50 µM [5]: 14.6%
- MIC [6]: > 100 µM

Compound: Cc1cc(NS(=O)(=O)c2ccc(NC(=S)Nc3ccc(O)cc3)cc2)no1
- inhibition at 50 µM [2]: 60.8%
- viability at 48 h, 50 µM [3]: > 70%
- inhibition [5]: inactive
- MIC [6]: > 100 µM

Compound: Cc1cc(NS(=O)(=O)c2ccc(NC(=S)NC3CCCCC3)cc2)no1
- inhibition [2]: inactive
- viability at 48 h, 50 µM [3]: > 70%
- inhibition at 50 µM [5]: 26.9%
- MIC [6]: > 100 µM

Compound: Cc1cc(NS(=O)(=O)c2ccc(NC(=O)NC3CCCCC3)cc2)no1
- inhibition [2]: inactive
- viability at 48 h, 50 µM [3]: > 70%
- inhibition at 50 µM [5]: 14.8%
- MIC [6]: > 100 µM

Compound: Cc1cc(NS(=O)(=O)c2ccc(NC(S)=NCc3ccccc3)cc2)no1
- inhibition [2]: inactive
- viability at 48 h, 50 µM [3]: > 70%
- inhibition at 50 µM [5]: 26.9%
- MIC [6]: > 100 µM

Compound: Cc1cc(NS(=O)(=O)c2ccc(C(=O)N/N=C/c3ccc(O)cc3O)cc2)no1
- inhibition [2]: inactive
- viability at 48 h, 50 µM [3]: > 70%
- inhibition [4]: Dose-dependent effect
- inhibition at 50 µM [5]: 47.4%
- MIC [6]: > 100 µM

Compound: Cc1cc(NS(=O)(=O)c2ccc(NC(=O)Nc3ccc(O)cc3)cc2)no1
- inhibition [2]: inactive
- viability at 48 h, 50 µM [3]: > 70%
- inhibition at 50 µM [5]: 9.6%
- MIC [6]: > 100 µM

Compound: CCN(CC)c1ccc(/C=N/NC(=O)c2ccc(/C=C/C(=O)Nc3ccc(S(=O)(=O)Nc4cc(C)on4)cc3)cc2)c(O)c1
- inhibition at 50 µM [2]: 22.4%
- inhibition [4]: Dose-dependent effect
- inhibition at 50 µM [5]: 28%
- MIC [6]: > 100 µM
- solubility [8]: Insoluble

Compound: Cc1cc(NS(=O)(=O)c2ccc(NC(=O)NCc3ccccc3)cc2)no1
- inhibition [2]: inactive
- viability at 48 h, 50 µM [3]: > 70%
- inhibition at 50 µM [5]: 18.5%
- MIC [6]: > 100 µM

Compound: Cc1cc(NS(=O)(=O)c2ccc(NC(=S)NCc3ccccc3O)cc2)no1
- inhibition [2]: inactive
- viability at 48 h, 50 µM [3]: > 70%
- inhibition [5]: inactive
- MIC [6]: > 100 µM

Compound: Cc1cc(NS(=O)(=O)c2ccc(C(=O)N/N=C/c3cc(Cl)cc(Cl)c3O)cc2)no1
- inhibition [2]: inactive
- viability at 48 h, 50 µM [3]: > 70%
- inhibition [4]: Dose-dependent effect
- inhibition at 50 µM [5]: 24.2%
- MIC [6]: > 100 µM

Compound: Cc1cc(NS(=O)(=O)c2ccc(NC(=O)c3sc4cc(Cl)ccc4c3Cl)cc2)no1
- growth inhibition (GI) [1]: Active
- inhibition [9]: inactive
- inhibition [7]: inactive

Compound: Cc1cc(NS(=O)(=O)c2ccc(NC(=O)/C=C/c3ccc(C(=O)N/N=C/c4cc(Br)ccc4O)cc3)cc2)no1
- inhibition [2]: inactive
- viability at 48 h, 50 µM [3]: > 70%
- inhibition [4]: Dose-dependent effect
- inhibition at 50 µM [5]: 21.5%
- MIC [6]: > 100 µM

— ChEMBL document CHEMBL3612039, “Design, synthesis and evaluation of novel polypharmacological antichlamydial agents” (Eur J Med Chem, 2015)
